This note sets out measurements from publication PMC3387282 (ACS medicinal chemistry letters, 2011).

One assay has as its system MEF Icmt^−/− cells. The assay is described as follows: MTT cell viability in MEF Icmt-/- cells. The format is cell-based. Particulars: for effect on viability in MEF Icmt^−/− cells (in words): MTT; for IC50: read-out: IC50 MEF Icmt^−/−.
Another assay deals with Icmt (Homo sapiens, UniProt O60725). In words: Icmt vapor diffusion assay. The assay is classed as biochemical. Particulars: for Icmt inhibition (in words): vapor diffusion assay; for potency relative to 10u: Icmt inhibition. The procedure, abridged: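 Vapor diffusion Icmt methylation assay. Screening at 10 μM inhibitor, with specific activity given as percent of the no-inhibitor AFC control. Test compounds were also run as possible substrates. IC50 was measured in vitro, Ki was calculated from IC50 by the Cheng–Prusoff method, and inhibition mode was set by further biochemical evaluation.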

A further assay relates to MEF Icmt^+/+ cells. In words: MTT cell viability in MEF Icmt+/+ cells. The assay is classed as cell-based.
Assay [1] concerns GFP-K-Ras localization in Jurkat T cells (E 6.1). In words: GFP-K-Ras membrane localization in Jurkat T cells. The format is cell-based. Particulars: 24 h treatment. The essentials:
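Jurkat T cells (E 6.1) expressing GFP-KRas treated 24 h with vehicle, test compound at several concentrations, or 25 μM simvastatin as reference. Cells laid on poly-L-lysine-coated coverslips (100 μg/mL) and fixed in 3.7% formaldehyde for 10 min. Fluorescence microscopy scored by eye in random fields of 100 cells as normal plasma membrane, partial, or complete mislocalization.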

Entries after “also recorded” stand apart in the source; their conditions may differ.

Icmt, sequence (O60725 whole entry, the tested form may be a part): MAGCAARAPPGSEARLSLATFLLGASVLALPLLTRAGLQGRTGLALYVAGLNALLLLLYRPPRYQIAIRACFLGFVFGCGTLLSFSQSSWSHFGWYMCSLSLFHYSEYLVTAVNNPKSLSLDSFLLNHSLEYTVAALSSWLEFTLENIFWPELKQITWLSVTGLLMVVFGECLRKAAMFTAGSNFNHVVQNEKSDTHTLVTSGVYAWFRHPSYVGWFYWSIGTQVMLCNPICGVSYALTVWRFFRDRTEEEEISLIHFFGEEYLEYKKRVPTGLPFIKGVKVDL

As for `COC(=O)CCSC/C=C(\C)CCn1cc(-c2cccc3ccccc23)nn1` [Compound 10g], in the assay with MEF Icmt^−/− cells, the “effect on viability in MEF Icmt^−/− cells (in words)” value is on record as “did not affect viability” and the IC50 is greater than 100 µM.
The term Ki denotes the equilibrium dissociation constant of an inhibitor or competing ligand from its target. Low readings indicate a stronger hold on the target, high ones a looser hold on the target. Consider `COC(=O)CCSC/C=C(\C)CCn1cc(CCc2ccc(-c3ccccc3)cc2)nn1` [Compound 10n], for which, on Icmt, the affinity corresponds to a Ki of 0.4 µM; the “mode of Icmt inhibition” value is “competitive inhibitor”; the “Icmt inhibition (in words)” value was “more potent than the corresponding carboxylate, 11n”. Also, the “ligand efficiency (in words)” value at Icmt (compared with POP-3MB) is listed as “significantly improved ligand efficiency”. The IC50 in the assay on MEF Icmt^−/− cells is greater than 100 µM. In the assay with MEF Icmt^+/+ cells, the “activity in MEF Icmt^+/+ versus Icmt^−/− cells (in words)” value is on record as “selectively cytotoxic”. Also, the GFP-K-Ras membrane localization entry in assay [1] is reported as “decrease in normal membrane localization; also recorded: capable of inducing K-Ras mislocalization”.
In the case of `COC(=O)CCSC/C=C(\C)CCn1cc(CCc2cccc(-c3ccccc3)c2)nn1` [Compound 10o], on Icmt (ratio of Icmt IC50), the “potency relative to 10n (times less potent)” value is given as roughly 30. Moreover, in the assay with MEF Icmt^−/− cells, the “effect on viability in MEF Icmt^−/− cells (in words)” value is “did not affect viability” and the IC50 is greater than 100 µM.
Take `COC(=O)CCSC/C=C(\C)CCn1cc(CCc2ccccc2-c2ccccc2)nn1` [Compound 10p]: the “Icmt inhibition (in words)” value at Icmt is given as “further reduced inhibitory activity”.
The same measure, in the same setting: in the case of `COC(=O)CCSC/C=C(\C)CCn1cc(COc2ccc(-c3ccccc3)cc2)nn1` [Compound 10q] it was “detrimental to inhibition”.
With `COC(=O)CCSC/C=C(\C)CCn1cc(CCc2ccc(-c3ccc(F)cc3)cc2)nn1` [Compound 10s], the “potency relative to 10u” value at Icmt is “approximately twice as potent”.
Consider `COC(=O)CCSC/C=C(\C)CCn1cc(CCc2ccc(-c3cccc(C#N)c3)cc2)nn1` [Compound 10t], for which the “potency relative to 10u” value on Icmt is on record as “approximately twice as potent”.
On to `C/C(=C\CSCCC(=O)O)CCn1cc(CCOC2CCCCO2)nn1` (stereo not drawn) [Compound 11m], for which the “Icmt inhibition (in words)” value at Icmt is listed as “poor Icmt inhibition”.
Regarding `CC(C)=CCC/C(C)=C/CC/C(C)=C/CSc1ccccc1C(=O)O` [FTS, S-farnesylthiosalicylic acid, reference compound], in the assay on MEF Icmt^+/+ cells, the “activity in MEF Icmt^+/+ versus Icmt^−/− cells (in words)” value is given as “equivalent activity in both cell lines”.
